UPR CHOP act: apoptotic UPR (CHOP) activation. CHO-CHOP luciferase reporter, luminescence; percent of tunicamycin response over DMSO baseline. activation, % at 10 µM. 330,000 compounds, 0.34% hits. AID 449763;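 active = at 10 µM dose, activation of 40% or more, normalized to positive control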;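 also: 100% = tunicamycin at 10 µg/mL and 0% = DMSO alone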
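Test system: CHO-CHOP cells, stable luciferase reporter of PERK-eIF2a-CHOP signalling | Quantity: 500 CHO-CHOP cells per well | Buffer or medium: F12 plus 10% serum | Compound dosing: 10 µM single point, 0.5% DMSO | Schedule: 6 h compound treatment, 37 °C | Signal: Luciferase luminescence | Control set: Tunicamycin high control, DMSO low control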
ANO1 activ: activates or potentiates the mouse TMEM16A chloride channel; Q8BHY3; HEK293 TMEM16A/YFP-H148Q/I152L, iodide quench fluorescence; stronger effect = lower value; B-score at 10 µM; 340,000 compounds, 0.3% hits;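 active = fluorescence-ratio B-score plate-corrected deviation score at least 3 library SD below zero, with starting fluorescence score within 5 deviations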;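 also: channel opened by trigger with iodide after compound preincubation; score built on the fluorescence ratio of max minus min over baseline; more negative score means more quench and so TMEM16A activation or potentiation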
Target sequence (Q8BHY3 whole entry, looked up): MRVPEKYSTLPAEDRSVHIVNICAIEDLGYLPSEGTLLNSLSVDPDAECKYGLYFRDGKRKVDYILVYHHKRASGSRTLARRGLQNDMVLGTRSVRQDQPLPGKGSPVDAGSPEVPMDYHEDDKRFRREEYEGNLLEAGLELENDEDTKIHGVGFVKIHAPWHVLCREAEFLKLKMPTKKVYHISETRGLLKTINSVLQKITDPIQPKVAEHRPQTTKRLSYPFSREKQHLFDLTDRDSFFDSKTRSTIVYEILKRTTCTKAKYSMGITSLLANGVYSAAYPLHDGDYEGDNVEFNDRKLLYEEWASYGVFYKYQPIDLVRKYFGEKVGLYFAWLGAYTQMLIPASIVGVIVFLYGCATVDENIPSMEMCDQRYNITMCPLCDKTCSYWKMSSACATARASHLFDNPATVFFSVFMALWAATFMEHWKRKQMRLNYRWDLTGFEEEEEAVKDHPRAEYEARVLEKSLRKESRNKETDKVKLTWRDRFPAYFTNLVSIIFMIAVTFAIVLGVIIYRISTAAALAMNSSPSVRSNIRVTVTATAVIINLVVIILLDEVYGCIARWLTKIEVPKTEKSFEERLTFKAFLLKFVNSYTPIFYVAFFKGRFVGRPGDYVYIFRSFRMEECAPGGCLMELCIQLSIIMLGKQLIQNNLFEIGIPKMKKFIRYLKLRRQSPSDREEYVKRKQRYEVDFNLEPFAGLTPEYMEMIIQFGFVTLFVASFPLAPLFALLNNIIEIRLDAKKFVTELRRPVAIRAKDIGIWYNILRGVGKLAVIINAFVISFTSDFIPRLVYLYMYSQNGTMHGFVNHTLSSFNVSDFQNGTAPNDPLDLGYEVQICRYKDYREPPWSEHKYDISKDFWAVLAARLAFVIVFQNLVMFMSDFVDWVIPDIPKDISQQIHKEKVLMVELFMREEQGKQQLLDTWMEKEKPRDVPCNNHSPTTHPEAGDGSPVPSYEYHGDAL
CHOP inhibitor: blocks CHOP induction under ER stress; CHO-K1 CHOP-promoter luciferase, tunicamycin-induced, 15-18 h; 220,000 compounds, 3.8% hits; inhibition, % at 10 µM;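 active = compounds that reduced the stress-induced luciferase reporter signal by more than about 70% of percent inhibition, limit read from the data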;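 also: 0% = tunicamycin plus vehicle and 100% = wells without tunicamycin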
UPR XBP1 act: activators of adaptive arm of unfolded protein response (XBP1). CHO-XBP1 luciferase reporter, IRE1-XBP1 UPR activation, luminescence; percent of tunicamycin response, DMSO as zero. activation, % at 20 µM. 330,000 compounds, 0.33% hits. AID 463104;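 active = versus positive control, 20 µM dose yields 30% or more activation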;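 also: 100% = tunicamycin at 10 µg/mL and 0% = DMSO only wells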
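Material – CHO cell line with stable XBP1 luciferase reporter · Buffer or medium – F12 plus 10% FBS · Compound – single point, 20 µM final compound, 1% DMSO · Schedule – 16-18 h cell attachment at 37 °C, then 6 h compound exposure · Signal – Steady-Glo luminescence read · Benchmarks – high control tunicamycin 10 µg/mL final, low control DMSO vehicle only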
Hep lipid drop: hepatic lipid droplet formation modulation; 240,000 compounds, 0.4% hits; inhibition, % at 6.5 µM; AID 1656; AML12 mouse hepatocytes, oleate lipid droplets, BODIPY imaging;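 active = lipid droplet intensity inhibited by at least 50%, with more than 500 cells counted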
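Test system: AML12 hepatocytes (mouse); reagent: oleate loading, 100 µM; dosing: one dose, 6.5 µM compound; incubation: overnight exposure; signal: fluorescence imaging, 20x objective, two fields per well; read-out basis: % inhibition of corrected integrated BODIPY droplet signal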
TMEM16A inh: inhibitors of mouse TMEM16A calcium-activated chloride channel; 310,000 compounds, 1.2% hits; normalized B-score (activity score, 25-100; higher = stronger inhibition) at 10 µM; HEK293 TMEM16A/YFP iodide influx fluorescence, ionomycin;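 active = ratio plate-corrected score three or more library SD toward inhibition, starting fluorescence score within five deviations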;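 also: score derived from kinetic fluorescence span divided by baseline fluorescence per well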
CHOP confirm: confirmation of CHOP induction inhibitors; AID 504437; CHO-CHOP promoter luciferase reporter, tunicamycin-induced, luminescence; inhibition, % at 10 µM; shares compounds with CHOP inhibitor; 2,100 compounds, 45% hits;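 active = mean of three repeat readings of reporter signal inhibition above a set limit, cut at about 70% in these data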;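 also: 0% = tunicamycin plus vehicle and 100% = wells lacking tunicamycin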
The depositor's hits bear a star; i = inactive; nt = no result given. Most compounds without a hit are left out; they make up all but 4.2% or so of the library.

SMILES	UPR CHOP act	ANO1 activ	CHOP inhibitor	UPR XBP1 act	Hep lipid drop	TMEM16A inh	CHOP confirm
CC(C)(C)NC(=O)CCN(/N=C/c1ccccc1O)C1=NS(=O)(=O)c2ccccc21	0	nt	nt	-3	-2	i	nt
Cc1cc(C(=O)CSc2nncs2)c(C)n1-c1c(C)n(C)n(-c2ccccc2)c1=O	1	i	5	3	nt	i	nt
COc1ccc(NS(=O)(=O)c2ccc(NC(=O)c3cnn4c(C(F)F)cc(-c5ccc(C)cc5)nc34)cc2)cc1	nt	nt	51	nt	nt	nt	nt
CC1C/C(=C/c2ccncc2)C(=O)/C(=C/c2ccncc2)C1 (stereo not given)	36	i	99*	2	-10	i	-59
O=C(CCl)c1ccc2c(c1)CCN2C(=O)C1CCCCC1	-7	i	109*	-8	5	i	19
Cc1csc(=O)n1CCC(=O)NCc1ccc(F)cc1	2	i	nt	3	nt	nt	nt
CCCCNC(=O)CSc1nc2c(sc(=S)n2-c2cc(Cl)ccc2OC)c(=O)[nH]1	-1	i	nt	-7	4	i	nt
COc1cc(/C=C/C(=O)OC2CC3CCC2(C)C3(C)C)ccc1O (stereo not given)	4	i	100*	13	8	i	102*
CCc1ccc(S(=O)(=O)N2CCN(C(=O)C3CCN(C(C)=O)CC3)CC2)cc1	-1	i	nt	1	8	i	nt
C=CCSC1=N/C(=C\c2ccsc2)C(=O)S1	0	i	36	13	nt	i	nt
Cc1ccc(O)c(C(=O)CC(=O)c2cccc(F)c2)c1	23	i	108*	1	14	i	53
CCCCCCC(=O)Nc1ccc(Cl)cn1	4	i	-10	4	1	i	nt
O=C(Nc1nnc(COc2ccc(F)cc2)s1)Nc1ccccc1F	1	i	99*	-1	41	i	2
Cc1cccc(Nc2nc(N)c([N+](=O)[O-])c(NCc3ccccc3)n2)c1	2	i	102*	3	1	i	25
COc1cc2nc(CSc3nc(-c4ccc(F)cc4)cs3)[nH]c(=O)c2cc1OC	1	i	105*	-3	-12	i	51
CC1(C)C(C=C(Cl)Cl)C1C(=O)Nc1ccc([N+](=O)[O-])cc1 (stereo not given)	nt	nt	104*	nt	-4	i	58
CCCCOc1ccc(C(=O)NNC(=O)C2C3CCC(C3)C2C(=O)O)cc1 (stereo not given)	4	i	nt	-1	-8	i	nt
CN(C(=O)COC(=O)C1CSC2(C)CCC(=O)N12)c1ccccc1 (stereo not given)	0	i	nt	0	nt	i	nt
CC(C)CCSc1nc2c(c(=O)[nH]c(=O)n2C)n1CCCc1ccccc1	-1	i	105*	4	7	i	106*
CC(=O)Nc1ccc(NC(=O)CSc2nnc(-c3cccs3)n2C)cc1	-3	i	nt	-4	0	i	nt
O=C(CCCN1C(=O)/C(=C\c2ccccc2)SC1=S)Nc1ccc(O)cc1	1	i	98*	-1	-6	i	18
Cc1noc(C)c1S(=O)(=O)N1CCCN(C(=O)/C=C/c2ccccc2F)CC1	0	i	nt	1	nt	nt	nt
Cc1c(NC(=O)COc2cccc(Br)c2)c(=O)n(-c2ccccc2)n1C	-1	i	nt	-4	-20	i	nt
N=C1/C(=C\c2coc3ccccc3c2=O)C(=O)N=C2SC(c3ccncc3)=NN12	2	i	102*	-2	-12	i	-4
CC1=Nc2nc(N3CCCCC3)c(C#N)c3c4c(nc(c23)N1)N(c1ccc(C(C)C)cc1)C(=O)C4	3	i	108*	-3	-34	i	83*
SMILES	UPR CHOP act	ANO1 activ	CHOP inhibitor	UPR XBP1 act	Hep lipid drop	TMEM16A inh	CHOP confirm
NNC(=O)c1cc2ccccc2cc1O	-2	i	-13	0	11	i	nt
CC(=O)Nc1ccc(S(=O)(=O)N(C)CC(=O)Nc2ccccc2N2CCCC2)cc1	2	i	nt	-1	nt	i	nt
C=CCOc1c(Br)cc(/C=N/n2c(CC)n[nH]c2=S)cc1Br	0	i	107*	0	-22	i	-7
COc1ccccc1C(CNC(=O)CCNS(=O)(=O)c1ccc(Br)cc1)N1CCCC1 (stereo not given)	nt	i	nt	nt	nt	nt	nt
COc1ccc2cc(C(=O)N/N=C/c3sc4ccccc4c3O)ccc2c1	2	i	97*	-1	-8	i	-17
Cc1ccccc1NC1=C/C(=N\S(=O)(=O)c2cccs2)c2ccccc2C1=O	-5	i	107*	-6	26	i	-13
CC(=O)Nc1ccc(C(=O)NCC(=O)OCc2c(F)cccc2Cl)cc1	1	i	-4	0	10	i	nt
CCOC(=O)c1c(NC(C)=O)sc2c(O)cccc12	-3	i	33	1	nt	i	nt
O=C(Cn1nnc(-c2ccccc2)n1)NNC(=O)c1cccc([N+](=O)[O-])c1	0	i	nt	-6	2	i	nt
CCCCN1C(=O)C(=O)N(CC(=O)c2cc(C)n(-c3cc(C)on3)c2C)C1=O	0	i	nt	-1	nt	nt	nt
COC(=O)c1sc(-c2ccccc2)cc1NC(=O)C1CC1	-1	i	4	1	5	i	nt
Cn1c(=O)c([N+](=O)[O-])c(Cl)c2ccccc21	nt	i	108*	nt	2	nt	141*
O=C(NCCNC(=O)c1cc(OCC(F)(F)F)ccc1OCC(F)(F)F)Nc1cccc(C(F)(F)F)c1	4	i	104*	-5	nt	i	101*
CCc1ccc(CN/C=C/C(=O)c2ccc(Br)cc2)cc1	0	i	104*	-2	-1	i	-26
COc1ccc(OCC(=O)OCC(=O)NC2CCCCC2C)cc1 (stereo not given)	1	i	nt	1	nt	nt	nt
CCOC(=O)c1ccc(N=c2ssnc2Cl)cc1	1	i	98*	0	9	nt	56
COc1ccc(C(=O)C(c2ccccc2)N2CCOCC2)cc1 (stereo not given)	-3	nt	0	4	nt	i	nt
OC(COCc1ccccc1)COCc1ccccc1	nt	i	nt	nt	nt	nt	nt
COc1ccc(C(=O)OCCN2CCN(C3=NS(=O)(=O)c4ccccc43)CC2)cc1OC	-1	i	nt	-3	13	i	nt
CCOC(=O)c1sc(NC(=O)CN2CC(C)OC(C)C2)nc1C (stereo not given)	0	i	nt	-2	-2	i	nt
CC[n+]1c(/C=C2\Sc3ccccc3N2C)ccc2cccc(C)c21	nt	i	104*	nt	-167	nt	110*

From PubChem
